Test results published in ChEMBL document CHEMBL1148946, “Farinosones A-C, neurotrophic alkaloidal metabolites from the entomogenous deuteromycete Paecilomyces farinosus” (J Nat Prod, 2004).

Assays:
PC-12 [1] = assay: Induction of neuritogenic activity in rat PC12 cells assessed as cells with length of one cell diameter at 20 uM after 48 hrs by phase contrast microscope; assay type: functional
Outline: (§1)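 PC-12 cells (DSMZ) were primed 5 days in DMEM with 1% HS, 0.5% FBS and 50 ng/mL NGF, then put back in full-serum DMEM. Cells were dispersed through a 21-gauge needle, seeded at 1 × 10^5 cells/mL on collagen-coated wells and allowed 4 h. Compound at final 20 or 50 µM (0.2% MeOH or DMSO) for 48 h; NGF 50 ng/mL control. Phase-contrast scoring of 300 cells in three areas of two wells.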

PC-12 [2] = assay: Induction of neuritogenic activity in rat PC12 cells assessed as round cells without differention at 20 uM after 48 hrs by phase contrast microscope; assay type: functional; outline: as §1
PC-12 [3] = assay: Induction of neuritogenic activity in rat PC12 cells assessed as cells with longer than one cell diameter at 50 uM after 48 hrs by phase contrast microscope; assay type: functional; outline: as §1
PC-12 [4] = assay: Induction of neuritogenic activity in rat PC12 cells assessed as cells with length of one cell diameter at 50 uM after 48 hrs by phase contrast microscope; assay type: functional; outline: as §1
PC-12 [5] = assay: Induction of neuritogenic activity in rat PC12 cells assessed as round cells without differention at 50 uM after 48 hrs by phase contrast microscope; assay type: functional; outline: as §1
PC-12 [6] = assay: Cytotoxicity against rat PC12 cells at 0.1 to 50 uM after 4 hrs; assay type: cell-based; conditions: pc-12, 2 days, in the assay text read “after 2 days” for “after 4 hrs”
Outline: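 MTT viability in PC-12 cells (DSMZ) in DMEM with 10% HS, 5% FBS and pen/strep; 5 × 10^4 cells/mL seeded, 1 h at 37 °C, then MeOH or DMSO stocks diluted in DMEM to 50, 20, 10, 1, 0.1 µM. Cells exposed 2 days at 37 °C, 5% CO2. MTT added for 4 h, SDS lysis overnight, OD 544 nm. Quadruplicate, mean ± SD; 0.2% MeOH/1% DMSO taken as 100% viability.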

PC-12 [7] = assay: Induction of neuritogenic activity in rat PC12 cells assessed as cells with flattened appearance at 50 uM after 48 hrs by phase contrast microscope; assay type: functional; outline: as §1
PC-12 [8] = assay: Induction of neuritogenic activity in rat PC12 cells assessed as cells with flattened appearance at 20 uM after 48 hrs by phase contrast microscope; assay type: functional; outline: as §1

Row | SMILES | Activity (PC-12 [1]) | Activity (PC-12 [2]) | Activity (PC-12 [3]) | Activity (PC-12 [4]) | Activity (PC-12 [5]) | Activity (PC-12 [6]) | Activity (PC-12 [7]) | Activity (PC-12 [8])
1 | CCC(C)/C=C(C)/C=C/C=C/C=C/C(=O)c1c(O)c(-c2ccc(O)cc2)c[nH]c1=O (stereo not drawn) [FARINOSONE A] | 40% | 60% | 10% | 60% | 30% | Non-toxic | – | –
2 | CCC(C)/C=C(C)/C=C/C=C/C=C/C(=O)c1c(O)c(-c2ccc(O)cc2)cn(O)c1=O (stereo not drawn) [FARINOSONE B] | – | – | – | – | – | Non-toxic | – | –
3 | CC(/C=C/C(=O)NC(CO)Cc1ccc(O)cc1)=C\C(C)CC(=O)O (stereo not drawn) [FARINOSONE C] | – | 47% | – | 13% | 27% | Non-toxic | 60% | 53%
